{"source": "ChEMBL document CHEMBL1128668", "about": "“Synthesis of N,N'-substituted piperazine and homopiperazine derivatives with polyamine-like actions at N-methyl-D-aspartate receptors” (J Med Chem, 1995)", "key": {"[1]": {"target": "T1, Glutamate NMDA receptor (Rattus norvegicus) (UniProt P35439+Q00959+Q00960+Q00961+Q62645+Q8VHN2+Q9R1M7)", "assay": "Efficacy in enhancing binding of [3H]- MK-801 to NMDA receptors compared to spermine", "assay_type": "protein-complex assay", "procedure,_shortened": "(§1)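 Forebrains from adult male Sprague-Dawley rats (175–300 g) homogenized in 5 mM HEPES/4.5 mM Tris (pH 7.7). Membranes were washed extensively, including EDTA cycles, to remove endogenous glutamate, glycine and polyamines. About 100 μg protein was incubated with [3H]MK-801 (final 4–5 nM) and compound (1–1000 μM) for 2 h at room temperature under non-equilibrium conditions, then filtered over PEI-soaked GF/B. Nonspecific binding was taken with 100 μM phencyclidine. Efficacy is given as percent of the spermine-induced increase, ≥3 experiments.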"}, "[2]": {"target": "Glutamate NMDA receptor", "assay": "Ability to enhance [3H]MK-801 binding to NMDA receptors in rat forebrain membranes was calculated with respect to spermine", "assay_type": "cell membranes, Membrane", "procedure,_shortened": "as §1"}, "[3]": {"target": "Glutamate NMDA receptor"}, "[4]": {"target": "T1, Glutamate NMDA receptor (Rattus norvegicus)", "assay": "Efficacy of compound in enhancing binding of [3H]MK-801 to NMDA receptors compared to spermine", "assay_type": "protein-complex assay", "procedure,_shortened": "as §1"}, "[5]": {"target": "Glutamate NMDA receptor", "assay": "Inhibition of [3H]MK-801 binding to NMDA receptor by Conantokin-G (with a concentration range of 0.024-12.5 uM) stimulated by the compound at a concentration of 100 uM", "assay_type": "protein-complex assay"}, "[6]": {"target": "Glutamate NMDA receptor", "assay": "Inhibition of [3H]MK-801 binding to NMDA receptor by Conantokin-G (at a concentration range of 0.024-12.5 uM) stimulated by the compound at a concentration of 100 uM", "assay_type": "protein-complex assay"}}, "data": [{"smiles": "CN(C)CCCCN1CCN(CCCCN(C)C)CC1", "values": [{"measurement": "Emax", "setting": "[1]", "value": 84, "unit": "%"}, {"measurement": "EC50", "setting": "[2]", "value": 77.5, "unit": "µM"}]}, {"smiles": "NCCCN1CCN(CCCN)CC1", "values": [{"measurement": "Emax", "setting": "[1]", "value": 80, "unit": "%"}, {"measurement": "EC50", "setting": "[2]", "value": 50.1, "unit": "µM"}]}, {"smiles": "NCCCNCCCCNCCCN", "note": "[SPERMINE]", "values": [{"measurement": "IC50", "setting": "[3]", "value": 232, "unit": "µM"}, {"measurement": "Emax", "setting": "[4]", "value": 100, "unit": "%"}, {"measurement": "EC50", "setting": "[2]", "value": 5.2, "unit": "µM"}]}, {"smiles": "CNCCN1CCN(CCNC)CC1", "values": [{"measurement": "Emax", "setting": "[1]", "value": 50, "unit": "%"}, {"measurement": "EC50", "setting": "[2]", "value": 64.5, "unit": "µM"}]}, {"smiles": "NCCCCN1CCN(CCCCN)CC1", "values": [{"measurement": "Emax", "setting": "[1]", "value": 71, "unit": "%"}, {"measurement": "EC50", "setting": "[2]", "value": 55.9, "unit": "µM"}]}, {"smiles": "C1CCN(CCCN2CCN(CCCN3CCCC3)CC2)C1", "values": [{"measurement": "Emax", "setting": "[1]", "value": 64, "unit": "%"}, {"measurement": "EC50", "setting": "[2]", "value": 45.9, "unit": "µM"}]}, {"smiles": "CN(C)CCCN1CCN(CCCN(C)C)CC1", "values": [{"measurement": "Emax", "setting": "[1]", "value": 66, "unit": "%"}, {"measurement": "EC50", "setting": "[2]", "value": 36.8, "unit": "µM"}]}, {"smiles": "CN(C)CCN1CCN(CCN(C)C)CC1", "values": [{"measurement": "Emax", "setting": "[1]", "value": 51, "unit": "%"}, {"measurement": "EC50", "setting": "[2]", "value": 112, "unit": "µM"}]}, {"smiles": "NCCCN1CCCN(CCCN)CC1", "values": [{"measurement": "Emax", "setting": "[1]", "value": 76, "unit": "%"}, {"measurement": "EC50", "setting": "[2]", "value": 24.4, "unit": "µM"}]}, {"smiles": "NCCCCN1CCCN(CCCCN)CC1", "values": [{"measurement": "Emax", "setting": "[1]", "value": 76, "unit": "%"}, {"measurement": "EC50", "setting": "[2]", "value": 37.5, "unit": "µM"}]}, {"smiles": "CNCCCCN1CCN(CCCCNC)CC1", "values": [{"measurement": "IC50", "setting": "[5]", "value": 196, "unit": "µM"}, {"measurement": "Emax", "setting": "[1]", "value": 68, "unit": "%"}, {"measurement": "EC50", "setting": "[2]", "value": 21.4, "unit": "µM"}]}, {"smiles": "NCCCC(=O)N1CCN(C(=O)CCCN)CC1", "values": [{"measurement": "Emax", "setting": "[1]", "value": 45, "unit": "%"}, {"measurement": "EC50", "setting": "[2]", "value": 239, "unit": "µM"}]}, {"smiles": "CNCCCN1CCN(CCCNC)CC1", "values": [{"measurement": "Emax", "setting": "[1]", "value": 81, "unit": "%"}, {"measurement": "EC50", "setting": "[2]", "value": 35.3, "unit": "µM"}]}, {"smiles": "NCC(=O)N1CCN(C(=O)CN)CC1", "values": [{"measurement": "Emax", "setting": "[1]", "value": 90, "unit": "%"}, {"measurement": "EC50", "setting": "[2]", "value": 96.5, "unit": "µM"}]}, {"smiles": "NCC(=O)N1CCCN(C(=O)CN)CC1", "values": [{"measurement": "Emax", "setting": "[4]", "value": 60, "unit": "%"}, {"measurement": "IC50", "setting": "[6]", "value": 307, "unit": "µM"}, {"measurement": "EC50", "setting": "[2]", "value": 18, "unit": "µM"}]}, {"smiles": "NCCN1CCCN(CCN)CC1", "values": [{"measurement": "Emax", "setting": "[1]", "value": 43, "unit": "%"}, {"measurement": "EC50", "setting": "[2]", "value": 50.7, "unit": "µM"}]}]}
